Laboratory results from ChEMBL document CHEMBL4130443, “Targeting breast cancer stem cells by novel HDAC3-selective inhibitors” (Eur J Med Chem, 2017).
The source made the active and inactive calls. The calls are words filed in the database; no cut-off is given here.

Columns and labels:
Histone deacetylase 2 [1] = target: T1, Histone deacetylase 2 (Homo sapiens, UniProt Q92769); assay: Inhibition of human HDAC2 at 1 uM using p53 (379 to 382 residues) derived fluorogenic peptide RHKKAc
How it was run: (§1)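 Isoform profiling run by a commercial vendor with compounds at 1 µM. Values are percent inhibition, each the average of two determinations.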

[2] = target: Histone deacetylase 5 (Homo sapiens) (UniProt Q9UQL6); assay: Inhibition of human HDAC5 at 1 uM using Boc-Lys(trifluoroacetyl)-AMC substrate; how it was run: as §1
Sequence of Histone deacetylase 5 (Homo sapiens) (Q9UQL6 whole entry, the tested form may be a part): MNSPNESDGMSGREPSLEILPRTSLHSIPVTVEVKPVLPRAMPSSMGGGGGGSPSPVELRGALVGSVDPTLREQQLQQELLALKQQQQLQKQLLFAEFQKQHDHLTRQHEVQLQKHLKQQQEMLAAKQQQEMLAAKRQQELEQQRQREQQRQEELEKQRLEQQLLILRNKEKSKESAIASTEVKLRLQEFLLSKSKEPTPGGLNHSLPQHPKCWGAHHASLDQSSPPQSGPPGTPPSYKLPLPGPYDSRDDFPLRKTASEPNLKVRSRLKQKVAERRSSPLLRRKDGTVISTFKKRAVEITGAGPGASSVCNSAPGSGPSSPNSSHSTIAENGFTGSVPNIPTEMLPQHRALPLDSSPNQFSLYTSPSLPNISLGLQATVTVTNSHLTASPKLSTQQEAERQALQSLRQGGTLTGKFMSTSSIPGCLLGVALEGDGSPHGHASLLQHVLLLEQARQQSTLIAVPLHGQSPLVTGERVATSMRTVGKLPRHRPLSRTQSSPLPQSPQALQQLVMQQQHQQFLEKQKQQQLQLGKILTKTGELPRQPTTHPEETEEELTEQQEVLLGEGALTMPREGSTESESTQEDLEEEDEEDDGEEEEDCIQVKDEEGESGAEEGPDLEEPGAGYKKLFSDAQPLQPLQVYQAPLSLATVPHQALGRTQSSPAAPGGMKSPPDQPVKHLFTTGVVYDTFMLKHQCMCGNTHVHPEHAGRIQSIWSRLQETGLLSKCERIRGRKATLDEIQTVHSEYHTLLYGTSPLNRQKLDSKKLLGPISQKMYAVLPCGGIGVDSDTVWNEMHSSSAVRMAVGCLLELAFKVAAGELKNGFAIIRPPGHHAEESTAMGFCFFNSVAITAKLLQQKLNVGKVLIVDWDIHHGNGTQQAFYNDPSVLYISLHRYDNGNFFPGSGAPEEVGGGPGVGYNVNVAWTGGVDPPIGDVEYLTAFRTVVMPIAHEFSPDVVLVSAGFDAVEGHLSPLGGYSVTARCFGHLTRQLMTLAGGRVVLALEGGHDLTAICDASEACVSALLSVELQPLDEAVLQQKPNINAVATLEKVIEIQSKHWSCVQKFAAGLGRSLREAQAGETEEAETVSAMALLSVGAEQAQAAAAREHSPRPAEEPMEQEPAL

[3] = target: T2, Histone deacetylase 8 (Homo sapiens) (UniProt Q9BY41); assay: Inhibition of human HDAC8 at 1 uM using p53 (379 to 382 residues) derived fluorogenic peptide RHKAcKAc; how it was run: as §1
T2 sequence (whole entry): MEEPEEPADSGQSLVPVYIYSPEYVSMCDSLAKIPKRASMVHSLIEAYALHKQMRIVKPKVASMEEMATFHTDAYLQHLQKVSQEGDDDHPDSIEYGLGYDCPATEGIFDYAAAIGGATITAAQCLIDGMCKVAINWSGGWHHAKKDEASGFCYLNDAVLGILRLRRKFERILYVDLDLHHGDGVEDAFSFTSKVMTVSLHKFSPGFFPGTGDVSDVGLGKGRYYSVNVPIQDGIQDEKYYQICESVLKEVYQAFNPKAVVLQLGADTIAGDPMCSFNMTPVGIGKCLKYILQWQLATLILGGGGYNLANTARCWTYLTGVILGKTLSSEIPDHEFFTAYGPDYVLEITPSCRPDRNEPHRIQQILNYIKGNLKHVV

[4] = target: Histone deacetylase 4 (Homo sapiens) (UniProt P56524); assay: Inhibition of human HDAC4 at 1 uM using Boc-Lys(trifluoroacetyl)-AMC substrate; how it was run: as §1
Sequence of Histone deacetylase 4 (Homo sapiens) (P56524 whole entry, the tested form may be a part): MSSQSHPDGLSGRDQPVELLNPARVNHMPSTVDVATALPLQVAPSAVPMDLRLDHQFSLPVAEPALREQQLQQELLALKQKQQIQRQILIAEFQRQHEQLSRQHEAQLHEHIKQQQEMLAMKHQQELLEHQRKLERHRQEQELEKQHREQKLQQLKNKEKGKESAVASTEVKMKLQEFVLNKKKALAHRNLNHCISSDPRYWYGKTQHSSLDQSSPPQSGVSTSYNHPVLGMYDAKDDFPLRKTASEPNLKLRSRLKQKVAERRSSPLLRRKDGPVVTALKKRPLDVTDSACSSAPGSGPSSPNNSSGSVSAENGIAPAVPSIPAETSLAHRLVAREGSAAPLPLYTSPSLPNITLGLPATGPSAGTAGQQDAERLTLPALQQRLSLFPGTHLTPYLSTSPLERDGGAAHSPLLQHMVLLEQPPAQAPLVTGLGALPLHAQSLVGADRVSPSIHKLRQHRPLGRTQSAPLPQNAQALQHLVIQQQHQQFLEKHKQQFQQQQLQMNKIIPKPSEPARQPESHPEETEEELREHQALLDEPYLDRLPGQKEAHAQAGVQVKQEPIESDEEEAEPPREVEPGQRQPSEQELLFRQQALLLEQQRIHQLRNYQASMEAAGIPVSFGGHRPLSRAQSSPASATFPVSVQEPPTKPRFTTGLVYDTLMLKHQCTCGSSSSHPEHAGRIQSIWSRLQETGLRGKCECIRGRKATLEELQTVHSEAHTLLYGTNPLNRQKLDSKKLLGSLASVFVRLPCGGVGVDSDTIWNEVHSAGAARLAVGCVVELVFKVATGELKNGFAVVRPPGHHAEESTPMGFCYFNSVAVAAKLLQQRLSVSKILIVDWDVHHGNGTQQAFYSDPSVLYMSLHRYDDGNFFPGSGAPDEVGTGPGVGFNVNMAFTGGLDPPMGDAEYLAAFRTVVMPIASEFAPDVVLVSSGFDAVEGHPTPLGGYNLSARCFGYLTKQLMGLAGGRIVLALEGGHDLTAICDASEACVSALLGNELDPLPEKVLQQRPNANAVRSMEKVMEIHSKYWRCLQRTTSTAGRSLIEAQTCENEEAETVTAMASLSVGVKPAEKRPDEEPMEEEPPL

[5] = target: T3, Protein deacetylase HDAC6 (Homo sapiens) (UniProt Q9UBN7); assay: Inhibition of human HDAC6 at 1 uM using p53 (379 to 382 residues) derived fluorogenic peptide RHKKAc; how it was run: as §1
T3 sequence (whole entry): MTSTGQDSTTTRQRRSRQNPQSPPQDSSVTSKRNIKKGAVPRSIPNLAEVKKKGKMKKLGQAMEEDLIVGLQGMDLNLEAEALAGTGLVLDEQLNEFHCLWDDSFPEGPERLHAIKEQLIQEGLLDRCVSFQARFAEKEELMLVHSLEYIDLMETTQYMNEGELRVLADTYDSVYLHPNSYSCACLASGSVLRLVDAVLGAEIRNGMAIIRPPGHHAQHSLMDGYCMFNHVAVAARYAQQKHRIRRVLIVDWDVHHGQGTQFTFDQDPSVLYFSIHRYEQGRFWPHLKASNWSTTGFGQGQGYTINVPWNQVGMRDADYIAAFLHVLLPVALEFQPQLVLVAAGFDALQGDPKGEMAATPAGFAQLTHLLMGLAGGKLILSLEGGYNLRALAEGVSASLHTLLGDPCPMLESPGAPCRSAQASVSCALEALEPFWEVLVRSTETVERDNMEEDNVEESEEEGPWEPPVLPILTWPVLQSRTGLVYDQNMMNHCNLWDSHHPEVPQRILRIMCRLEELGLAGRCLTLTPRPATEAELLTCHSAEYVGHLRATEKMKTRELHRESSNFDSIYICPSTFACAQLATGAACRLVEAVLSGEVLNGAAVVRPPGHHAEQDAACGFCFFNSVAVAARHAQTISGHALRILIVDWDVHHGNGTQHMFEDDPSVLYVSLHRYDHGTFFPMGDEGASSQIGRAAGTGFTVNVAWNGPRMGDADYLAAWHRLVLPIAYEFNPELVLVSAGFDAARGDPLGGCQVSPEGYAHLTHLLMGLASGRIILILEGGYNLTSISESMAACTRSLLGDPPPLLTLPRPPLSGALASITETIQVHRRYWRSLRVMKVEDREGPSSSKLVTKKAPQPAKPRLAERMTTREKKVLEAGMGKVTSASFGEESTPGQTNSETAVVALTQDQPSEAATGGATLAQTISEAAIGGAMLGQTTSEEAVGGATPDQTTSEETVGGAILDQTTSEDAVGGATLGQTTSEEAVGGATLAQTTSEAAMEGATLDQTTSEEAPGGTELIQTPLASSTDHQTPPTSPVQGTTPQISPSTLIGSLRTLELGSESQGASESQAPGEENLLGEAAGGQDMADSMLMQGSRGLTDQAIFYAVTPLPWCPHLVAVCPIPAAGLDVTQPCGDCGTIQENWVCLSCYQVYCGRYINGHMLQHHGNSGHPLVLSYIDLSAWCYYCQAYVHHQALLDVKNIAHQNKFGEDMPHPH

Histone deacetylase 1 [6] = target: T4, Histone deacetylase 1 (Homo sapiens, UniProt Q13547); assay: Inhibition of human HDAC1 at 1 uM using p53 (379 to 382 residues) derived fluorogenic peptide RHKKAc; how it was run: as §1
T4 sequence (Q13547 whole entry, the tested form may be a part): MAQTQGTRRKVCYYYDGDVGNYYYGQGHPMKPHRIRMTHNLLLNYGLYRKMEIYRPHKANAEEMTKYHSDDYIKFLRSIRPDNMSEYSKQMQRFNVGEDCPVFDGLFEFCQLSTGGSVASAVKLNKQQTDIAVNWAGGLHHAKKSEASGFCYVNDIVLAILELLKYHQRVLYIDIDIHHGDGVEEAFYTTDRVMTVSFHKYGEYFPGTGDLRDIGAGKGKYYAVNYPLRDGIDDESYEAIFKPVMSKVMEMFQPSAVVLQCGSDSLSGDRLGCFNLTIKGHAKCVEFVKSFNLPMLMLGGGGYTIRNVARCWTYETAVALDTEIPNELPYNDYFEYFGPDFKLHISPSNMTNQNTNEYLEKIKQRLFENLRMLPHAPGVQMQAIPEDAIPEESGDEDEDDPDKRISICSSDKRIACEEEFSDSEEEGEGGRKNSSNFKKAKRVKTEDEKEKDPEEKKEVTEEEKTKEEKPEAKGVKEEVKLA

[7] = target: Histone deacetylase 3/Nuclear receptor corepressor 2 (HDAC3/NCoR2) (Homo sapiens) (UniProt O15379+Q9Y618); assay: Inhibition of human HDAC3/NCOR2 at 1 uM using p53 (379 to 382 residues) derived fluorogenic peptide RHKKAc; assay type: protein-complex assay; how it was run: as §1
Histone deacetylase 1 [8] = target: T4, Histone deacetylase 1; assay: Inhibition of human HDAC1 using p53 (379 to 382 residues) derived fluorogenic peptide RHKKAc
Histone deacetylase 2 [9] = target: T1, Histone deacetylase 2; assay: Inhibition of human HDAC2 using p53 (379 to 382 residues) derived fluorogenic peptide RHKKAc
[10] = target: Histone deacetylase 3/Nuclear receptor corepressor 2 (HDAC3/NCoR2) (Homo sapiens, UniProt O15379); assay: Inhibition of human HDAC3/NCOR2 using p53 (379 to 382 residues) derived fluorogenic peptide RHKKAc; assay type: protein-complex assay
[11] = target: T3, Protein deacetylase HDAC6 (Homo sapiens); assay: Inhibition of HDAC6 in human MDA-MB-231 cells assessed as increase in histone H3K9 acetylation at 0.1 to 2.5uM incubated for 48 hrs by Western blot method; assay type: cell-based; details: in the assay text read “tubulin acetylation” for “histone H3K9 acetylation”
How it was run: (§2)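 Cells treated 48 h at the indicated concentrations, with a reference HDAC inhibitor at 0.25 µM as positive control on each blot. Lysed in 1% SDS, 10 mM EDTA, 50 mM Tris-HCl pH 8.1 with protease/phosphatase inhibitors, then sonicated. Equal protein by SDS-PAGE on nitrocellulose. Primary antibodies 1:1000 overnight at 4°C, HRP secondary, ECL. Blots for pan-H3 and H3K9 acetylation, tubulin acetylation and Notch1.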

[12] = target: T2, Histone deacetylase 8 (Homo sapiens); assay: Inhibition of HDAC8 in human MDA-MB-231 cells assessed as reduction in Notch1 expression at 0.1 to 2.5uM incubated for 48 hrs by Western blot method; assay type: cell-based; how it was run: as §2
Homo sapiens = species on record: Homo sapiens; assay: Selectivity index, ratio of IC50 for human HDAC1 to IC50 for human HDAC3

T1 sequence (Q92769 whole entry, the tested form may be a part, canonical isoform): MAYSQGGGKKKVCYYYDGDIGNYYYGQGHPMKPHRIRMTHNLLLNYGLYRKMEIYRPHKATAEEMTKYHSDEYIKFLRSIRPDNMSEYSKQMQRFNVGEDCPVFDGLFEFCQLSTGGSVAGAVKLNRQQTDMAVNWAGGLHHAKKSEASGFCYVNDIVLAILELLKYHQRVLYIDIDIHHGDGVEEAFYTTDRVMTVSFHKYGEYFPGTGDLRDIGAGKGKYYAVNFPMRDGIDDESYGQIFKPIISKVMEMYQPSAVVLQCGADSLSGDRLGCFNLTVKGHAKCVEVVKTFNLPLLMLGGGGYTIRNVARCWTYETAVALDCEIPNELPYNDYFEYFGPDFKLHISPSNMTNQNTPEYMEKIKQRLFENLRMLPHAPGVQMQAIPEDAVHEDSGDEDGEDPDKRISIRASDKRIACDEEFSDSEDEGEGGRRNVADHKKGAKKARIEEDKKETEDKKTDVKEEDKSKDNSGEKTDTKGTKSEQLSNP

inhibition (Histone deacetylase 2 [1])	inhibition [2]	inhibition [3]	inhibition [4]	inhibition [5]	inhibition (Histone deacetylase 1 [6])	inhibition [7]	IC50 (Histone deacetylase 1 [8])	IC50 (Histone deacetylase 2 [9])	IC50 [10]	inhibition [11]	inhibition [12]	Ratio IC50 (Homo sapiens)	Structure (SMILES)
							1.3 µM	2.1 µM	0.2 µM				Nc1cc(F)ccc1NC(=O)c1ccc(NC(=O)[C@@H]2C[C@@H]2c2ccccc2)cc1 (relative stereo)
							1.8 µM	2.8 µM	0.21 µM			8.6	C[C@@H](C(=O)Nc1ccc(C(=O)Nc2ccc(F)cc2N)cc1)c1ccccc1
9%	3%	14%	0%	0%	0%	82%	> 10 µM	> 10 µM	0.2 µM				Nc1cc(F)ccc1NC(=O)c1ccc(NC(=O)C2CC2c2ccccc2)cc1 (centres undefined)
							2.5 µM	4.8 µM	0.17 µM			14.7	CC[C@H](C(=O)Nc1ccc(C(=O)Nc2ccc(F)cc2N)cc1)c1ccccc1

The remaining lines, values behind:

Structure (SMILES)	inhibition (Histone deacetylase 2 [1])	inhibition [2]	inhibition [3]	inhibition [4]	inhibition [5]	inhibition (Histone deacetylase 1 [6])	inhibition [7]	IC50 (Histone deacetylase 1 [8])	IC50 (Histone deacetylase 2 [9])	IC50 [10]	inhibition [11]	inhibition [12]	Ratio IC50 (Homo sapiens)
Nc1ccccc1NC(=O)c1ccc(NC(=O)Cc2ccc(C(F)(F)F)cc2)cc1	38%	0%	0%	0%	0%	78%	33%						
Nc1cc(F)ccc1NC(=O)c1ccc(NC(=O)Cc2ccc(F)cc2)cn1								0.37 µM	3 µM	0.39 µM			
CC[C@@H](C(=O)Nc1ccc(C(=O)Nc2ccc(F)cc2N)nc1)c1ccccc1								0.3 µM	0.63 µM	0.06 µM	inactive	inactive	
CC[C@@H](C(=O)Nc1ccc(C(=O)Nc2ccc(F)cc2N)cc1)c1ccccc1								1.2 µM	1.2 µM	0.11 µM			10.9
Nc1cc(F)ccc1NC(=O)c1ccc(NC(=O)Cc2ccc(F)cc2)cc1								5.5 µM	2.7 µM	0.2 µM			
CC(C)[C@@H](C(=O)Nc1ccc(C(=O)Nc2ccc(F)cc2N)nc1)c1ccccc1								0.52 µM	1.1 µM	0.08 µM	inactive	inactive	6.5
Nc1cc(F)ccc1NC(=O)c1ccc(NC(=O)Cc2ccc(C(F)(F)F)cc2)cn1								> 10 µM	> 10 µM	> 10 µM			
CC(C)(C(=O)Nc1ccc(C(=O)Nc2ccccc2N)cc1)c1ccccc1	34%	0%	0%	6%	4%	49%	36%						
